Source: PubChem BioAssay
Only some compounds are listed: those with a hit (about 0.9% of all), similar ones and a draw of the others.
RGS16-Gao HTS = modulates binding between human RGS16 and Galphao; O15492+P09471; bead-based flow cytometry RGS16-Galphao binding, fluorescence; actives lie on both sides; binding response (% of control), % at 10 µM; actives 0.38% (n = 220,000); AID 1441;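 also: Galphao activated by GDP with aluminum fluoride before binding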
RGS8-Gao = modulates binding of RGS8 to human Galphao | P09471 | multiplexed bead flow cytometry; actives lie on both sides | response (percent of control binding), % at 10 µM | actives 0.34% (n = 220,000) | AID 1423; in the data active = response below about 60% or above about 140%; inactive = in between;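 also: Galphao activated as the GDP aluminium fluoride complex binding bead-coupled RGS8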
ABCB1 block = human ABCB1 inhibition, ABCG2 as counter-screen; P08183; CCRF-Adr cells, JC-1 efflux, flow cytometry; inhibition, % at 6.6 µM; actives 0.067% (n = 190,000); in the data active = inhibition above about 40%;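 also: 0% = vehicle and 100% = reference inhibitor; higher value means more JC-1 retained so stronger ABCB1 efflux block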
RGS7-Gao reg = modulates binding of RGS7 to human Galphao. AID 1439. actives 0.35% (n = 220,000). Multiplexed bead flow cytometry; actives lie on both sides. binding response (% of control), % at 10 µM. P09471; in the data active = binding response below about 49% or above about 150%; inconclusive = no clear call, values can overlap the other calls; inactive = in between;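 also: fluorescent Galphao held in activated GDP-AlF4 state binding bead-coupled RGS7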
ABCG2 inh = blocks JC-1 efflux by human ABCG2 transporter; Q9UNQ0; IgMXP3 cells, flow cytometry; inhibition, % at 6.6 µM; actives 0.1% (n = 190,000); AID 1325;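 active = inhibition above 80%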;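 also: 0% = DMSO and 100% = nicardipine control wells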
Target sequence (Q9UNQ0 whole entry, looked up): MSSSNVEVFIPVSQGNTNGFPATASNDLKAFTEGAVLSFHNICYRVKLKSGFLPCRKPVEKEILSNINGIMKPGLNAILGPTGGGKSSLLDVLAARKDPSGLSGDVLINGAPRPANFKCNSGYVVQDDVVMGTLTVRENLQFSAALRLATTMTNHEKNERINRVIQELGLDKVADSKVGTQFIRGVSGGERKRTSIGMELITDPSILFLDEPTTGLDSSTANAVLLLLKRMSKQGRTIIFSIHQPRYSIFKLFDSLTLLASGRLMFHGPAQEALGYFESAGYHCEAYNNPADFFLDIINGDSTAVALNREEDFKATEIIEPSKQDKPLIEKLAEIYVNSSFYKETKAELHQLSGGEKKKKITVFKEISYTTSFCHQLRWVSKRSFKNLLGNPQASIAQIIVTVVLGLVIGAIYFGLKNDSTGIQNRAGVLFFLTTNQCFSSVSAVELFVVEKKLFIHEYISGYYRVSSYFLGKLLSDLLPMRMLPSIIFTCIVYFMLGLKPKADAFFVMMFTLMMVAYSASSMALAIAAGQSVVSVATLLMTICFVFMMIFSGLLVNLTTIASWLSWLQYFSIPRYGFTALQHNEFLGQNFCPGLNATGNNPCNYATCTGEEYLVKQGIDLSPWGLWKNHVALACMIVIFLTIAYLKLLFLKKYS
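Test system: IgMXP3 cells (ABCG2) mixed with DDAO far-red-labelled CCRF-Adr cells (ABCB1). Reagent: JC-1 transporter substrate. Compound dosing: single test compound dose, 6.6 µM final. Times: 10 min compound exposure, 25 °C. Detection: flow cytometry of retained JC-1 fluorescence. Read-out basis: efflux inhibition in percent versus controls. Controls: nicardipine and DMSO wells.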
RGS4-Gao reg = modulates binding of RGS4 to human Galphao. Multiplexed bead flow cytometry; actives lie on both sides. P09471. actives 0.33% (n = 220,000). binding response (% of control), % at 10 µM; in the data active = binding response below about 49% or above about 150%; inactive = in between;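 also: fluorescent Galphao activated with aluminum fluoride binding bead-coupled RGS4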
RGS4-Gao HTS = regulators of human RGS4-Galphao interaction; shares compounds with RGS16-Gao HTS; multiplexed bead flow cytometry, RGS–Galpha-o binding; RGS4–Galpha-o binding response, % at 10 µM; actives 99% (n = 1,600); AID 1504;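 also: fluorescently labeled Galpha-o bound to GDP with aluminium fluoride binding biotinylated RGS beads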
Avidin counter = counter-screen: compounds disrupting biotin binding to avidin beads | shares compounds with RGS16-Gao HTS | AID 1783 | inhibition, % at 10 µM | streptavidin beads, fluorescein-biotin binding, flow cytometry | 1,700 tested, under 10 active;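 active = inhibition above 50%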;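 also: median green fluorescence of gated singlet beads compared with DMSO control wells; 0% = DMSO wells and 100% = complete loss of bead fluorescence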
RGS8-Gao single = confirmation of regulators of human RGS8-Galphao interaction | shares compounds with RGS16-Gao HTS | bead-based flow cytometry RGS8-Galphao binding, fluorescence; actives lie on both sides | binding response (% of control), % at 10 µM | actives 3% (n = 1,700) | AID 1836; in the data active = binding response below about 72% or above about 130%; inactive = in between;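 also: Galphao activated as GDP AlF4 complex before binding bead RGS8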
RGS7-Gao single = confirmation of regulators of human RGS7-Galphao interaction; response (percent of control binding), % at 10 µM; bead-based flow cytometry RGS7-Galphao binding; actives lie on both sides; actives 7.8% (n = 1,700); shares compounds with RGS16-Gao HTS; in the data active = response below about 75% or above about 130%; inactive = in between;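 also: fluorescent Galphao activated with GDP and aluminum fluoride binding bead-coupled RGS7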
RGS16-Gao single = confirmation of regulators of human RGS16-Galphao interaction; shares compounds with RGS16-Gao HTS; bead-based flow cytometry, RGS16-Galphao binding; actives lie on both sides; response (% of control binding), % at 10 µM; actives 4% (n = 1,700); in the data active = response below about 74% or above about 130%; inactive = in between;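 also: Galphao activated as the GDP aluminium fluoride complex binding bead-coupled RGS16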
RGS4-Gao confirm = confirmation of regulators of human RGS4-Galphao interaction | actives 4% (n = 1,700) | shares compounds with RGS16-Gao HTS | binding response (% of control), % at 10 µM | RGS4-Galphao binding, multiplexed bead flow cytometry; actives lie on both sides; in the data active = binding response below about 74% or above about 130%; inactive = in between
RGS19-Gao single = RGS19-Galphao interaction regulation, single point confirmation; shares compounds with RGS16-Gao HTS; bead-based flow cytometry RGS19-Galphao binding; actives lie on both sides; response (percent of control binding), % at 10 µM; actives 5% (n = 1,700); in the data active = response below about 50% or above about 160%; inactive = in between;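 also: 100% = no compound control and 0% = blank background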
* marks the source's active call; other numbers are inactive results; u = inconclusive; x = not tested or not shown; [ ] = remark or other dose. Unless noted, no rule for the calls is given here.

SMILES | RGS16-Gao HTS | RGS8-Gao | ABCB1 block | RGS7-Gao reg | ABCG2 inh | RGS4-Gao reg | Avidin counter | RGS8-Gao single | RGS7-Gao single | RGS16-Gao single | RGS4-Gao confirm | RGS19-Gao single | others
COc1ccc(Br)cc1/C=N/Nc1cccc(C(=O)O)c1 | 98.5 | 99.4 | 0.7 | 171.9*[activator] | 1.9 | 111.6 | 0.9 | 96.3 | 63.5* | 80.9 | 79.1 | 67.4 | RGS4-Gao HTS=111.6*
CCN(CC)c1ccc(/C=N/NC(=O)c2ccoc2C)c(O)c1 | 89.8 | 95.8 | x | u | x | 93.1 | x | x | x | x | x | x
CCCN(CCC)C(=O)NC1CC(=O)N(c2ccc(OC)cc2)C1 (configuration not stated) | 101.7 | 102.4 | 0.1 | 105.1 | -10.0 | 99.9 | x | x | x | x | x | x
COc1ccccc1CNC(=O)CCSCc1cccc(Cl)c1 | 241.3 | 145.8*[activator] | 0.2 | 98.0 | 5.4 | 98.6 | -0.7 | 103.9 | 96.5 | 104.3 | 98.8 | 109.8 | RGS4-Gao HTS=98.6*
O=C(CC1SC(=NCC2CCCO2)NC1=O)Nc1cccc2ccccc12 (configuration not stated) | -12.1* | 6.6* | 1.3 | -5.8* | 20.0 | 10.8* | 0.3 | 99.7 | 97.7 | 96.8 | 96.7 | 105.7
COc1ccc(/C(O)=C2\C(=O)C(=O)N(Cc3ccco3)C2c2cc(OC)ccc2OC)cc1 (configuration not stated) | 21.3* | 23.7* | 0.1 | 26.4* | 0.8 | 31.2* | -1.1 | 100.2 | 101.8 | 100.6 | 99.9 | 93.7
CCOC(=O)C(=CNc1cc(OC)ccc1-n1cccc1)C(=O)OCC | 90.0 | 91.5 | x | u | x | 85.0 | x | x | x | x | x | x
O=C(COc1ccccc1[N+](=O)[O-])N/N=C/c1ccc(O)c([N+](=O)[O-])c1 | 96.3 | 97.0 | 0.0 | u | 7.2 | 96.0 | x | x | x | x | x | x
O=C(O)c1cccc(N/N=C/c2cc(Br)cc(Br)c2O)c1 | 105.3 | 101.5 | 0.2 | 101.0 | -0.6 | 102.1 | x | x | x | x | x | x
CC(=O)N1C=Cc2c(c(C)c3c([nH]c4ccccc43)c2C)C1 | 102.0 | 101.4 | x | u | x | 102.9 | x | x | x | x | x | x
N#CC1=C(N)OC2=C(CCc3ccccc32)C1c1ccccc1 (configuration not stated) | 98.5 | 100.2 | 0.5 | 98.2 | 4.0 | 99.7 | x | x | x | x | x | x
O=C(NC1=NCCS1)c1sc2ccccc2c1Cl | 114.1 | x | 0.3 | x | 9.3 | x | 1.0 | 103.1 | 100.0 | 103.5 | 101.4 | 84.6
CC(=O)N1CCN(C(=S)NCc2ccccc2)CC1 | 256.9*[activator] | 138.4 | 0.3 | 106.3 | 0.5 | 109.7 | -2.0 | 99.3 | 102.1 | 97.2 | 97.4 | 93.7 | RGS4-Gao HTS=109.7*
COc1ccc(NS(=O)(=O)c2ccc(OCC(=O)N3CCOCC3)cc2)cc1 | 11.5* | 13.0* | -0.2 | 15.7* | 0.8 | 20.8* | 0.4 | 100.2 | 77.2 | 91.5 | 82.3 | 89.1
NC(=O)[C@@H]1CCNc2c(I)cc([N+](=O)[O-])cc2C(=O)N[C@@H](CCC(=O)O)C(=O)N[C@@H](CO)C(=O)N1 | 403.8*[activator] | 133.8 | 0.9 | 98.7 | 0.7 | 108.4 | x | x | x | x | x | x | RGS4-Gao HTS=108.4*
Cc1cnc(-c2nnc(N(C)C(=O)C3CCCO3)s2)cn1 (configuration not stated) | -46.5* | 68.6 | 0.1 | 56.7 | 1.2 | 56.2 | 1.9 | 98.0 | 96.2 | 94.8 | 97.0 | 100.9 | RGS4-Gao HTS=56.2*
CN1C(=O)C2C(c3ccc(N(C)C)cc3)NN(Cc3ccccc3)C2C1=O (configuration not stated) | 101.3 | 98.1 | 0.1 | 101.3 | 9.1 | 100.0 | x | x | x | x | x | x
O=C(NCc1ccccc1)C1CCN(S(=O)(=O)N2CCCCCC2)CC1 | 96.7 | 99.2 | 1.4 | 99.1 | 7.8 | 100.0 | x | x | x | x | x | x
Cc1ccc(N2CN=c3s/c(=C\c4ccccn4)c(=O)n3C2)cc1 | 52.8 | 59.5* | 1.0 | 48.2* | 46.9 | 51.3 | -1.0 | 96.9 | 92.4 | 94.9 | 94.5 | 109.9 | RGS4-Gao HTS=51.3*
Clc1ccccc1Cn1nnc2c(NCCN3CCOCC3)ncnc21 | 233.8 | 141.1*[activator] | 0.9 | 117.0 | 2.4 | 114.2 | 0.7 | 102.8 | 104.7 | 101.5 | 103.3 | 91.4 | RGS4-Gao HTS=114.2*
CC1CCN(S(=O)(=O)c2cccc(C(=O)Oc3ccc([N+](=O)[O-])cc3)c2)CC1 | 24.0* | 82.7 | 1.1 | 114.1 | 18.6 | 96.7 | 1.6 | 98.3 | 105.4 | 99.5 | 102.1 | 89.5 | RGS4-Gao HTS=96.7*
O=C1C(=Cc2ccc(Br)o2)C(=O)c2ccccc21 | 8.3* | 32.1* | 1.6 | 1.6* | -11.3 | 53.4 | x | x | x | x | x | x | RGS4-Gao HTS=53.4*
COc1cc(C(=O)NCC(c2cccs2)N(C)C)cc(Cl)c1OC(C)C (configuration not stated) | 210.9*[activator] | 122.5 | 1.4 | 119.5 | 16.3 | 116.0 | 1.6 | 103.0 | 108.8 | 105.2 | 106.3 | 112.1 | RGS4-Gao HTS=116.0*
O=C(Nc1ccc2c(c1)OCO2)N1CCN(c2cccc(C(F)(F)F)c2)CC1 | -242.7 | 72.4 | -0.4 | 68.2 | 1.3 | 46.5* | -1.2 | 97.7 | 95.6 | 96.5 | 98.5 | 104.5
C=C1SC(=Nc2ccccc2Cl)N(C(=O)c2sc3ccccc3c2Cl)C1(C)C | -13.2* | 9.4* | x | u | x | -16.1* | 0.0 | 100.5 | 98.3 | 100.3 | 98.9 | 103.3
Cc1ccc(C(=O)Nc2nc(COc3ccccc3)cs2)s1 | x | x | 1.9 | x | 14.3 | x | -1.0 | 103.7 | 99.6 | 101.3 | 103.6 | 107.1
CN1CCN(NC(=O)c2cn(-c3ccccc3)nc2-c2ccc(OC(F)F)cc2)CC1 | 103.5 | 101.1 | 0.3 | u | 1.6 | 102.6 | x | x | x | x | x | x
CCc1nc2c(oc3ccccc32)c(=O)[nH]1 | 99.8 | 101.7 | 0.0 | 100.5 | 1.9 | 98.8 | x | x | x | x | x | x
O=C(NCCCN1CCCC1)C1CCN(C(=O)c2cc3sccc3n2Cc2ccc(F)cc2)CC1 | 262.2 | 120.9 | 0.9 | 181.4*[activator] | 4.2 | 133.9 | x | x | x | x | x | x | RGS4-Gao HTS=133.9*
Cc1ccc(NC(=S)NCCc2ccccc2)nc1 | 105.2 | 102.2 | 1.0 | 95.8 | 13.7 | 101.4 | x | x | x | x | x | x
